Test results as given in ChEMBL document CHEMBL4130512, “Design, synthesis and biological evaluation of novel α-hederagenin derivatives with anticancer activity” (Eur J Med Chem, 2017).
Each block holds one compound with its values, some of them ahead of it. Activity calls are given as the source filed them. The rule behind the calls is not given here.

Key:
MKN-45 [1] = assay: Induction of mitochondrial membrane potential loss in human MKN45 cells at 5 to 10 uM after 24 hrs by JC-1 staining based flow cytometry; format: functional, cell-based
Outline: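 MKN45 cells were plated at 2×10⁵ cells/well in 6-well plates and exposed to indicated concentrations for 24 h. They were stained with JC-1 for 20 min, and the change in mitochondrial membrane potential was measured by flow cytometry; three experiments.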

MKN-45 [2] = assay: Antiproliferative activity against human MKN45 cells assessed as cell viability at 10 uM after 72 hrs by MTT assay relative to control; format: functional; details: MKN-45, 72 h, read-out: Activity
Outline: (§1)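 Single-concentration MTT screen. Log-phase cells in DMEM with 10% FCS were treated for 72 h in 96-well plates. After MTT and DMSO, absorbance was read at 570 nm. Viability was calculated relative to control as mean ± SD of three independent experiments.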

MKN-45 [3] = assay: Cell cycle arrest in human MKN45 cells assessed as apoptotic cell accumulation at 10 uM after 48 hrs by propidium iodide staining based flow cytometry (reference value: 1.51%); format: functional
Outline: (§2)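 MKN45 cells were plated at 2×10⁵ cells/well in 6-well plates and exposed for 24 and 48 h. Cells were harvested, fixed and stained with propidium iodide (50 µg/mL). DNA content was read by FACScan flow cytometry for phase distribution. The sub-G0/G1 fraction was taken as apoptotic.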

MKN-45 [4] = assay: Cell cycle arrest in human MKN45 cells assessed as accumulation at G1-phase at 10 uM after 24 hrs by propidium iodide staining based flow cytometry (reference value: 67%); format: functional; outline: as §2
MKN-45 [5] = assay: Antiproliferative activity against human MKN45 cells after 72 hrs by MTT assay; format: functional, cell-based; details: MKN-45, 72 h
Outline: (§3)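 Cells grown in DMEM with 10% heat-inactivated FCS, penicillin and streptomycin, at 37°C in 5% CO₂, and used in log phase. Cells were seeded in 96-well plates and exposed to compound for 72 h. MTT was added, then DMSO, and OD was read at 570 nm. Survival rate was calculated and IC50 taken as 50% growth inhibition.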

A549 = assay: Antiproliferative activity against human A549 cells after 72 hrs by MTT assay; format: functional, cell-based; details: A549, 72 h; outline: as §3
KB [6] = assay: Antiproliferative activity against human KB cells assessed as cell viability at 10 uM after 72 hrs by MTT assay relative to control; format: functional; details: read-out: Activity; outline: as §1
MKN-45 [7] = assay: Induction of apoptosis in human MKN45 cells assessed as decrease in Bcl2 expression after 24 hrs by Western blot method; format: functional, cell-based
Outline: (§4)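 MKN45 cells (2×10⁵) were treated with 5 or 10 µM. Lysates were run by electrophoresis and transferred to PVDF. Blots were probed overnight at 4°C for Bax, BCL2, PARP and β-actin (loading control), then with HRP secondary, and detected by ECL. Band density was scored in arbitrary units; three experiments.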

MKN-45 [8] = assay: Cell cycle arrest in human MKN45 cells assessed as apoptotic cell accumulation at 10 uM after 24 hrs by propidium iodide staining based flow cytometry (reference value: 1.51%); format: functional; outline: as §2
MKN-45 [9] = assay: Cell cycle arrest in human MKN45 cells assessed as accumulation at G2/M-phase at 10 uM after 48 hrs by propidium iodide staining based flow cytometry (reference value: 19%); format: functional; outline: as §2
MKN-45 [10] = assay: Cell cycle arrest in human MKN45 cells assessed as accumulation at G2/M-phase at 10 uM after 24 hrs by propidium iodide staining based flow cytometry (reference value: 19%); format: functional; outline: as §2
MKN-45 [11] = assay: Cell cycle arrest in human MKN45 cells assessed as accumulation at G1-phase at 10 uM after 48 hrs by propidium iodide staining based flow cytometry (reference value: 67%); format: functional; outline: as §2
MKN-45 [12] = assay: Induction of apoptosis in human MKN45 cells assessed as increase in Bax expression at 5 to 10 uM after 24 hrs by Western blot method; format: functional, cell-based; outline: as §4
HeLa = assay: Antiproliferative activity against human HeLa cells after 72 hrs by MTT assay; format: functional, cell-based; outline: as §3
AGS = assay: Antiproliferative activity against human AGS cells after 72 hrs by MTT assay; format: functional, cell-based; outline: as §3
MKN-45 [13] = assay: Induction of apoptosis in human MKN45 cells assessed as increase in cleaved PARP expression at 5 to 10 uM after 48 hrs by Western blot method; format: functional, cell-based; outline: as §4
MKN-45 [14] = assay: Induction of apoptosis in human MKN45 cells assessed as increase in Bax/Bcl2 expression ratio at 5 to 10 uM after 24 hrs by Western blot method; format: functional, cell-based; outline: as §4
[15] = Antiproliferative activity against human KBV cells after 72 hrs by MTT assay; format: functional, cell-based; outline: as §3
MKN-45 [16] = assay: Cell cycle arrest in human MKN45 cells assessed as accumulation at S-phase at 10 uM after 48 hrs by propidium iodide staining based flow cytometry (reference value: 15%); format: functional; outline: as §2
BGC-823 = assay: Antiproliferative activity against human BGC823 cells after 72 hrs by MTT assay; format: functional, cell-based; details: BGC-823, 72 h; outline: as §3
MKN-45 [17] = assay: Cell cycle arrest in human MKN45 cells assessed as accumulation at S-phase at 10 uM after 24 hrs by propidium iodide staining based flow cytometry (reference value: 15%); format: functional; outline: as §2
KB [18] = assay: Antiproliferative activity against human KB cells after 72 hrs by MTT assay; format: functional, cell-based; outline: as §3
KB [19] = assay: Antiproliferative activity against human KB cells assessed as cell viability at 100 nM after 72 hrs by MTT assay relative to control; format: functional; details: read-out: Activity; outline: as §1
MKN-45 [20] = assay: Antiproliferative activity against human MKN45 cells assessed as cell viability at 100 nM after 72 hrs by MTT assay relative to control; format: functional; details: MKN-45, 72 h, read-out: Activity; outline: as §1

IC50 (MKN-45 [5]): 7 µM | IC50 (A549): 6.3 µM | IC50 (HeLa): 4.22 µM | IC50 (AGS): 4.4 µM | IC50 (BGC-823): 5.15 µM | IC50 (KB [18]): 4.75 µM
SMILES: CCN/C(=N/CCCN(C)C)OC(=O)c1ccccc1C(=O)OC[C@]1(C)C(=O)CC[C@@]2(C)[C@H]1CC[C@]1(C)[C@@H]2CC=C2[C@@H]3CC(C)(C)CC[C@]3(C(=O)OCc3ccccc3)CC[C@]21C
Activity (MKN-45 [1]): Active | viability at 10 µM (MKN-45 [2]): 7% | Activity (MKN-45 [3]): 38.68% | Activity (MKN-45 [4]): 68% | viability at 10 µM (KB [6]): 26% | Activity (MKN-45 [7]): Dose-dependent effect | Activity (MKN-45 [8]): 2.47% | Activity (MKN-45 [9]): 31% | Activity (MKN-45 [10]): 21% | Activity (MKN-45 [11]): 54% | Activity (MKN-45 [12]): Active | Activity (MKN-45 [13]): Active | Activity (MKN-45 [14]): Active | IC50 [15]: 8.05 µM | Activity (MKN-45 [16]): 16% | Activity (MKN-45 [17]): 11%

SMILES: CC(=O)O[C@H]1C(=O)[C@@]2(C)[C@H]([C@H](OC(=O)c3ccccc3)[C@]3(O)C[C@H](OC(=O)[C@H](O)[C@@H](NC(=O)c4ccccc4)c4ccccc4)C(C)=C1C3(C)C)[C@]1(OC(C)=O)CO[C@@H]1C[C@@H]2O [PACLITAXEL]
viability at 0.1 µM (KB [19]): 15% | viability at 0.1 µM (MKN-45 [20]): 23%
